Results from ChEMBL document CHEMBL4257585, “Structure-Activity Relationships of Photoswitchable Diarylethene-Based β-Hairpin Peptides as Membranolytic Antimicrobial and Anticancer Agents” (J Med Chem, 2018).
Converted amounts (≈) assume the structure as drawn.

Key:
[1] = system: Bacillus subtilis; experiment: Antimicrobial activity against Bacillus subtilis DSM 347 after 22 hrs by resazurin dye based spectrophotometry; format: functional; conditions: DSM 347, 22 h
Summary of the method: (§1)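 2-fold broth microdilution in Mueller–Hinton medium; peptide stocks 1024 μg/mL in 50% ethanol. Exponential-phase cultures diluted to OD550 0.2, then 1:100 (B. subtilis) or 1:1000 (E. coli), giving 5 × 10^5 CFU/mL per well. Incubated 22 h, 37 °C, static; then resazurin (0.2 mg/mL solution) added for 2 h at 37 °C, read visually and spectrophotometrically. Tested in both photoforms.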

[2] = system: Escherichia coli; experiment: Antimicrobial activity against Escherichia coli DSM 1103 after 22 hrs by resazurin dye based spectrophotometry; format: functional; conditions: DSM 1103, 22 h; summary of the method: as §1
[3] = system: HeLa; experiment: Cytotoxicity against human HeLa cells assessed as reduction in cell viability after 24 hrs by MTT assay; format: functional, cell-based
Summary of the method: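 HeLa cells seeded at about 5 × 10^4 cells/mL in DMEM with 10% FBS, 2 mM glutamine, gentamicin; 24 h adaptation (37 °C, 5% CO2), then 24 h peptide exposure. MTT 4 h, formazan in DMSO read at 570 nm. 2-fold series 256–0.5 (open) or 512–1 μg/mL (closed), four repetitions; IC50 extrapolated from killing curves. Closed form handled in dim light.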

[4] = Hemolytic activity against human RBC assessed as hemolysis after 30 mins by colorimetric method; format: ADME, cell-based, Erythrocyte; conditions: human red blood cells (erythrocytes)
Summary of the method: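 Human erythrocytes washed twice in isotonic 172 mM Tris-HCl, pH 7.6; peptides dissolved in DMSO, diluted in buffer, two independent 10-step 2-fold series from 256 or 192 μg/mL. HC50 extrapolated as 50% hemolysis concentration.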

[5] = Therapeutic index, ratio of HC50 for human RBC to MIC for Escherichia coli DSM 1103; format: toxicity; conditions: human red blood cells versus Escherichia coli DSM 1103
Summary of the method: (§2)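 Ratio of HC50 (RBC) to HeLa IC50 or to MIC against B. subtilis or E. coli; values measured in mg/mL and recalculated to μM, 2-fold dilution without curve fitting, accuracy within a factor of 2.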

[6] = Therapeutic index, ratio of HC50 for human RBC to MIC for Bacillus subtilis DSM 347; format: toxicity; conditions: human red blood cells versus Bacillus subtilis DSM 347; summary of the method: as §2
[7] = Selective ratio of HC50 for human RBC to IC50 for human HeLa cells; format: toxicity; conditions: human red blood cells versus HeLa cells; summary of the method: as §2

SMILES	MIC [1] [µM]	MIC [2] [µM]	IC50 [3] [µM]	HC50 at 0.5 h [4] [µM]	selectivity ratio [5]	selectivity ratio [6]	selectivity ratio [7]
Cc1sc2cc1C1=C(CCC1)c1cc(sc1C)C(=O)[C@H]1CCCN1C(=O)[C@H](C(C)C)NC(=O)[C@H](CCCCN)NC(=O)[C@H](C(C)C)NC(=O)[C@H](CC(C)C)NC(=O)[C@@H](CCCCN)NC(=O)[C@@H]1CCCN1C(=O)[C@@H](Cc1ccccc1)NC(=O)[C@H](C(C)C)NC(=O)[C@H](CCCCN)NC(=O)[C@H](CC(C)C)NC(=O)[C@H](CCCCN)NC(=O)[C@H](C(C)C)NC2=O	1 (≈ 1.76 µg/mL)	9 (≈ 15.9 µg/mL)	3	1	0.1	1	0.3
Cc1sc2cc1C1=C(CCC1)c1cc(sc1C)C(=O)[C@H]1CCCN1C(=O)[C@H]([C@H](O)C(C)C)NC(=O)[C@H](CCCN)NC(=O)[C@H](C(C)C)NC(=O)[C@@H]1CCCN1C(=O)[C@@H](Cc1ccccc1)NC(=O)[C@H](C(C)C)NC(=O)[C@H](CCCN)NC(=O)[C@H](C(C)C)NC2=O	2 (≈ 2.57 µg/mL)	100 (≈ 128 µg/mL)	31	39	0.4	25	1.3
CC(C)[C@@H]1NC(=O)C2=CC3=C4CCCC4=C4C=C(S[C@]4(C)[C@@]3(C)S2)C(=O)[C@H]2CCCN2C(=O)[C@H]([C@@H](C)O)NC(=O)[C@H](CCCN)NC(=O)[C@H](C(C)C)NC(=O)[C@@H]2CCCN2C(=O)[C@@H](Cc2ccccc2)NC(=O)[C@H](C(C)C)NC(=O)[C@H](CCCN)NC1=O	51 (≈ 64 µg/mL)	204 (≈ 256 µg/mL)	153	408	2	8	2.7
CC[C@H](C)[C@@H]1NC(=O)c2cc(c(C)s2)C2=C(CCC2)c2cc(sc2C)C(=O)[C@H]2CCCN2C(=O)[C@H](CC(C)C)NC(=O)[C@H](CCCN)NC(=O)[C@H]([C@@H](C)CC)NC(=O)[C@@H]2CCCN2C(=O)[C@H]2CCCN2C(=O)[C@H](CC(C)C)NC(=O)[C@H](CCCN)NC1=O	2 (≈ 2.52 µg/mL)	51 (≈ 64.2 µg/mL)	6	8	0.2	4	1.3
CC(C)C[C@@H]1NC(=O)[C@H](CCCN)NC(=O)[C@H](C)NC(=O)C2=CC3=C4CCCC4=C4C=C(S[C@]4(C)[C@@]3(C)S2)C(=O)[C@H]2CCCN2C(=O)[C@H](C)NC(=O)[C@H](CCCN)NC(=O)[C@H](C(C)C)NC(=O)[C@@H]2CCCN2C(=O)[C@@H](Cc2ccccc2)NC1=O	40 (≈ 48.4 µg/mL)	212 (≈ 257 µg/mL)	106	175	0.8	4.4	1.7
CC(C)NC(=O)C[C@@H]1NC(=O)C2=CC3=C4CCCC4=C4C=C(S[C@]4(C)[C@@]3(C)S2)C(=O)[C@H]2CCCN2C(=O)[C@H](C(C)C)NC(=O)[C@H](CCCN)NC(=O)[C@H](C(C)C)NC(=O)[C@@H]2CCCN2C(=O)[C@@H](Cc2ccccc2)NC(=O)[C@H](C(C)C)NC(=O)[C@H](CCCN)NC1=O	49 (≈ 64.2 µg/mL)	196 (≈ 257 µg/mL)	196	391	2	7.8	2
CC(C)C[C@@H]1NC(=O)[C@H](CCCCN)NC(=O)[C@H](C(C)C)NC(=O)[C@@H]2CCCN2C(=O)[C@@H](Cc2ccccc2)NC(=O)[C@H](CC(C)C)NC(=O)[C@H](CCCCN)NC(=O)[C@H](C(C)C)NC(=O)[C@H](CCCCN)NC(=O)C2=CC3=C4CCCC4=C4C=C(S[C@]4(C)[C@@]3(C)S2)C(=O)[C@H]2CCCN2C(=O)[C@H](CCCCN)NC1=O	21 (≈ 32.9 µg/mL)	164 (≈ 257 µg/mL)	82	65	0.4	3.1	0.8
Cc1sc2cc1C1=C(CCC1)c1cc(sc1C)C(=O)[C@H]1CCCN1C(=O)[C@H](CCCCN)NC(=O)[C@H](C13CC4CC(CC(C4)C1)C3)NC(=O)[C@H](CCCN)NC(=O)[C@@H]1CCCN1C(=O)[C@@H](Cc1ccccc1)NC(=O)[C@H](CCCN)NC(=O)[C@H](C13CC4CC(CC(C4)C1)C3)NC(=O)[C@H](CCCN)NC2=O	3 (≈ 4.44 µg/mL)	16 (≈ 23.7 µg/mL)	11	1	0.1	0.3	0.1
Cc1sc2cc1C1=C(CCC1)c1cc(sc1C)C(=O)[C@H]1CCCN1C(=O)[C@H](C(C)C)NC(=O)[C@H](CCCN)NC(=O)[C@H]([C@H](O)C(C)C)NC(=O)[C@@H]1CCCN1C(=O)[C@@H](Cc1ccccc1)NC(=O)[C@H](C(C)C)NC(=O)[C@H](CCCN)NC(=O)[C@H]([C@H](O)C(C)C)NC2=O	3 (≈ 3.94 µg/mL)	98 (≈ 129 µg/mL)	61	160	1.6	53.3	2.6
CC(C)[C@@H]1NC(=O)[C@H](CCCN)NC(=O)[C@H]([C@H](O)C(C)C)NC(=O)C2=CC3=C4CCCC4=C4C=C(S[C@]4(C)[C@@]3(C)S2)C(=O)[C@H]2CCCN2C(=O)[C@H](C(C)C)NC(=O)[C@H](CCCN)NC(=O)[C@H](C(C)C)NC(=O)[C@@H]2CCCN2C(=O)[C@@H](Cc2ccccc2)NC1=O	13 (≈ 16.7 µg/mL)	200 (≈ 257 µg/mL)	300	351	1.8	27	1.2
Cc1sc2cc1C1=C(CCC1)c1cc(sc1C)C(=O)[C@H]1CCCN1C(=O)[C@H](C)NC(=O)[C@H](CCCN)NC(=O)[C@H](C(C)C)NC(=O)[C@@H]1CCCN1C(=O)[C@@H](Cc1ccccc1)NC(=O)[C@H](CC(C)C)NC(=O)[C@H](CCCN)NC(=O)[C@H](C)NC2=O	7 (≈ 8.47 µg/mL)	106 (≈ 128 µg/mL)	40	87	0.8	12.4	2.2

More lines, main results first:

MIC [1] [µM]	MIC [2] [µM]	SMILES	IC50 [3] [µM]	HC50 at 0.5 h [4] [µM]	selectivity ratio [5]	selectivity ratio [6]	selectivity ratio [7]
6 (≈ 7.55 µg/mL)	203 (≈ 256 µg/mL)	CC[C@H](C)[C@@H]1NC(=O)C2=CC3=C4CCCC4=C4C=C(S[C@]4(C)[C@@]3(C)S2)C(=O)[C@H]2CCCN2C(=O)[C@H](CC(C)C)NC(=O)[C@H](CCCN)NC(=O)[C@H]([C@@H](C)CC)NC(=O)[C@@H]2CCCN2C(=O)[C@H]2CCCN2C(=O)[C@H](CC(C)C)NC(=O)[C@H](CCCN)NC1=O	64	120	0.6	20	1.9
6 (≈ 16.6 µg/mL)	96 (≈ 266 µg/mL)	CC(C)[C@@H]1NC(=O)[C@H](CCCN)NC(=O)[C@H]([C@H](O)C(C)C)NC(=O)C2=CC3=C4CCCC4=C4C=C(S[C@]4(C)[C@@]3(C)S2)C(=O)[C@H]2CCCN2C(=O)[C@H](C(C)C)NC(=O)[C@H](CCCN)NC(=O)[C@H](C(C)C)NC(=O)[C@H](CCCn2cc(COCc3cn(CCC[C@H]4C(=O)N[C@@H](C(C)C)C(=O)N[C@@H](CCCN)C(=O)N[C@@H](C(C)C)C(=O)N5CCC[C@@H]5C(=O)C5=CC6=C7CCCC7=C7C(=CS[C@]7(C)[C@@]6(C)S5)C(=O)N[C@@H]([C@H](O)C(C)C)C(=O)N[C@@H](CCCN)C(=O)N[C@@H](C(C)C)C(=O)N[C@H](Cc5ccccc5)C(=O)N4C)nn3)nn2)N(C)C(=O)[C@@H](Cc2ccccc2)NC1=O	48	10	0.1	1.7	0.2
3 (≈ 3.89 µg/mL)	12 (≈ 15.5 µg/mL)	CC(C)C[C@@H]1NC(=O)[C@H](CCCN)NC(=O)[C@H](CCCN)NC(=O)C2=CC3=C4CCCC4=C4C=C(S[C@]4(C)[C@@]3(C)S2)C(=O)[C@H]2CCCN2C(=O)[C@H](CC(C)C)NC(=O)[C@H](CCCN)NC(=O)[C@H](C(C)C)NC(=O)[C@@H]2CCCN2C(=O)[C@@H](Cc2ccccc2)NC1=O	12	17	1.4	5.7	1.4
4 (≈ 7.29 µg/mL)	18 (≈ 32.8 µg/mL)	Cc1sc2cc1C1=C(CCC1)c1cc(sc1C)C(=O)[C@H]1CCCN1C(=O)[C@H](CC(C)C)NC(=O)[C@H](CCCCN)NC(=O)[C@H](C(C)C)NC(=O)[C@H](CCCCN)NC(=O)[C@H](CC(C)C)NC(=O)[C@H](CCCCN)N(C)C(=O)[C@@H](Cc1ccccc1)NC(=O)[C@H](C(C)C)NC(=O)[C@H](CCCCN)NC(=O)[C@H](CC(C)C)NC(=O)[C@H](CCCCN)NC(=O)[C@H](C(C)C)NC2=O	2	< 1	0.1	0.3	0.5
2 (≈ 3.13 µg/mL)	41 (≈ 64.2 µg/mL)	Cc1sc2cc1C1=C(CCC1)c1cc(sc1C)C(=O)[C@H]1CCCN1C(=O)[C@H](C(C)C)NC(=O)[C@H](CCCCN)NC(=O)[C@H](CC(C)C)NC(=O)[C@H](CCCCN)NC(=O)[C@@H]1CCCN1C(=O)[C@@H](Cc1ccccc1)NC(=O)[C@H](CCCCN)NC(=O)[C@H](C(C)C)NC(=O)[C@H](CCCCN)NC(=O)[C@H](CC(C)C)NC2=O	41	82	2	41	2
